{"source": "paper PMC7245055", "about": "(Chemical biology & drug design, 2019)", "key": {"[1]": {"experiment": "Thermodynamic turbidimetric aqueous solubility assay", "format": "physicochemical", "details": "for aqueous solubility (in words): turbidity at 620 nm in H2O; for solubility: pure water with 1% DMSO, 37 °C, water, kinetic from dmso stock", "outline": "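DMSO solutions of test compound were serially diluted from 40 mM to 0.1 mM. Each was diluted 2 μL into ~198 μL pure water and shaken on a rotary shaker at 37 °C for 1–2 h to reach equilibrium solubility. Turbidity was measured as absorbance at 620 nm. Triplicate wells, reported as means ± SD.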"}, "INS-1 β-cells [2]": {"system": "INS-1 β-cells", "details": "cited from earlier work"}, "INS-1 β cells [3]": {"system": "INS-1 β cells", "experiment": "INS-1 cell viability against thapsigargin", "format": "cell-based, rat", "details": "TG 18 nM, 72 h, CellTiter-Glo", "outline": "(§1)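 INS-1 cells were plated in RPMI 1640 with 10% FBS at 5 × 10^3 cells/well and held 24 h at 37 °C. Test compound was pin-transferred, then stressor was added in medium: TG 18 nM or BFA 0.2 μg/mL. After 72 h the medium was removed and CellTiter-Glo (intracellular ATP) added; luminescence was read after 10 min. DMSO without stressor was normalized as 1. Data are means of 3 replicate wells, with 3 independent experiments.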"}, "INS-1 β cells [4]": {"system": "INS-1 β cells", "experiment": "INS-1 cell viability against brefeldin A", "format": "cell-based, rat", "details": "BFA 0.2 μg/mL, 72 h, CellTiter-Glo", "outline": "as §1"}, "INS-1 β-cells [5]": {"system": "INS-1 β-cells", "experiment": "INS-1 β-cell viability against tunicamycin", "format": "cell-based, rat", "details": "INS-1 cells, Tm", "outline": "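Rat INS-1 cells in RPMI 1640 with 10% FBS were seeded at 5 × 10^3 cells/well and held 24 h at 37 °C. Test compound was added as ten 2-fold serial titration points, then tunicamycin at 0.15 μg/mL final, for 72 h co-treatment. Viability was read as CellTiter-Glo luminescence (ATP) after 10 min. Maximum activity is % rescue, with Tm alone set as 0% and DMSO without Tm as 100%. EC50 was derived by curve fitting. Run in triplicate.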"}}, "note": "“Also recorded” adds a separate entry of the source.", "data": [{"smiles": "Cc1ccc(C)c(NC(=O)c2nnn(-c3cccc(Cl)c3C)c2C)c1", "note": "[Compound 1, 1-(3-chloro-2-methylphenyl)-N-(2,5-dimethylphenyl)-5-methyl-1H-1,2,3-triazole-4-carboxamide, reference compound]", "values": [{"measurement": "aqueous solubility (in words)", "setting": "[1]", "result": "poor aqueous solubility; also recorded: limited aqueous solubility; also recorded: aqueous insolubility"}, {"measurement": "concentration at which β cell protective activity is exhibited", "setting": "INS-1 β-cells [2]; narrow range of doses", "result": "5~10 μM"}, {"measurement": "maximal activity", "setting": "INS-1 β-cells [2]; protection of β cells against ER stress", "result": 97, "unit": "%"}]}, {"smiles": "Cc1ccc(C)c(CNC(=O)CNC(=O)c2cccc(Cl)c2C)c1", "note": "[Compound 5a, 3-Chloro-N-(2-((2,5-dimethylbenzyl)amino)-2-oxoethyl)-2-methylbenzamide]", "values": [{"measurement": "solubility", "setting": "[1]", "result": "~75", "unit": "µM"}]}, {"smiles": "Cc1c(Cl)cccc1C(=O)NCC(=O)NCCc1ccc(O)cc1", "note": "[Compound 5f, 3-Chloro-N-(2-((4-hydroxyphenethyl)amino)-2-oxoethyl)-2-methylbenzamide]", "values": [{"measurement": "solubility", "setting": "[1]", "result": "~200", "unit": "µM"}]}, {"smiles": "Cc1c(Cl)cccc1C(=O)NCC(=O)NCc1ccc(C(F)(F)F)cc1", "note": "[Compound 5g, 3-Chloro-2-methyl-N-(2-oxo-2-((4-(trifluoromethyl)benzyl)amino)ethyl)benzamide]", "values": [{"measurement": "aqueous solubility (in words)", "setting": "[1]", "result": "improved water solubility compare to 1"}]}, {"smiles": "COc1cc(CNC(=O)CNC(=O)c2cccc(Cl)c2C)ccc1O", "note": "[Compound 5h, 3-Chloro-N-(2-((4-hydroxy-3-methoxybenzyl)amino)-2-oxoethyl)-2-methylbenzamide]", "values": [{"measurement": "aqueous solubility (in words)", "setting": "[1]", "result": "improved water solubility compare to 1"}]}, {"smiles": "O=C(CNC(=O)c1cccc(O)c1)NCc1ccc(C(F)(F)F)cc1", "note": "[Compound 5m, 3-Hydroxy-N-(2-oxo-2-((4-(trifluoromethyl)benzyl)amino)ethyl)benzamide]", "values": [{"measurement": "reduction in viability of INS-1 cells treated with TG", "setting": "INS-1 β cells [3]", "result": "significantly reversed"}, {"measurement": "reduction in viability of INS-1 cells treated with BFA", "setting": "INS-1 β cells [4]", "result": "significantly reversed"}]}, {"smiles": "COc1cc(CNC(=O)CNC(=O)c2cccc(O)c2)ccc1O", "note": "[Compound 5n, 3-Hydroxy-N-(2-((4-hydroxy-3-methoxybenzyl)amino)-2-oxoethyl)benzamide]", "values": [{"measurement": "β-cell protective activity (in words)", "setting": "INS-1 β-cells [5]", "result": "significantly compromised activity"}]}, {"smiles": "COc1cc(C(=O)NCC(=O)NCc2ccc(C(F)(F)F)cc2)ccc1O", "note": "[Compound 5o, 4-hydroxy-3-methoxy-N-(2-oxo-2-((4-(trifluoromethyl)benzyl)amino)ethyl)benzamide]", "values": [{"measurement": "β-cell protective activity (in words)", "setting": "INS-1 β-cells [5]", "result": "significantly compromised activity"}]}, {"smiles": "Cc1c(Cl)cccc1C(=O)NC(C)C(=O)NCc1ccc(C(F)(F)F)cc1", "note": "(stereo not shown) [Compound 5p, 3-Chloro-2-methyl-N-(1-oxo-1-((4-(trifluoromethyl)benzyl)amino)propan-2-yl)benzamide]", "values": [{"measurement": "β-cell protective activity (in words)", "setting": "INS-1 β-cells [5]", "result": "significantly less or not active"}]}, {"smiles": "Cc1c(Cl)cccc1C(=O)NC(Cc1ccc(O)cc1)C(=O)NCc1ccc(C(F)(F)F)cc1", "note": "(stereo not shown) [Compound 5q, 3-Chloro-N-(3-(4-hydroxyphenyl)-1-oxo-1-((4-(trifluoromethyl)benzyl)amino)propan-2-yl)-2-methylbenzamide]", "values": [{"measurement": "β-cell protective activity (in words)", "setting": "INS-1 β-cells [5]", "result": "significantly less or not active"}]}]}
